In brackets after ≈: the same amount, converted by molar mass. Activity calls are given as the source filed them. The rule behind the calls is not given here.
What was measured:
Nucleic Acid [1] = assay: Binding affinity to chicken blood dsDNA assessed as hyperchromic effect at 1.1 x 10 '-4 M at pH 4.7 by UV-spectroscopy; format: nucleic-acid assay; settings: Gallus gallus
Outline: (§1)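 Chicken blood DNA (A260/A280 >1.8) quantified at 260 nm (ε 6600). Compound held at 1.1 × 10^-4 M; DNA titrated 10–50 µM in acetate pH 4.7 or phosphate pH 7.4 buffer at 37 °C; UV absorbance recorded. Kb taken as intercept/slope of A0/(A−A0) vs 1/[DNA] (Benesi–Hildebrand); ΔG = −RTlnKb.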

Nucleic Acid [2] = assay: Binding affinity to chicken blood dsDNA assessed as hyperchromic effect at 1.1 x 10 '-4 M at pH 7.4 by UV-spectroscopy; format: nucleic-acid assay; settings: Gallus gallus; outline: as §1
Nucleic Acid [3] = assay: Binding affinity to chicken blood dsDNA at pH 4.7 by UV-spectroscopy; format: nucleic-acid assay; settings: Gallus gallus; outline: as §1
Nucleic Acid [4] = assay: Binding affinity to chicken blood dsDNA at pH 7.4 by UV-spectroscopy; format: nucleic-acid assay; settings: Gallus gallus; outline: as §1
Nucleic Acid [5] = assay: Binding affinity to chicken blood dsDNA at pH 4.7 by cyclic voltammetry; format: nucleic-acid assay; settings: Gallus gallus
Outline: (§2)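 Cyclic voltammetry at glassy carbon electrode vs SCE. Compound 1 mM in acetate pH 4.7 or phosphate pH 7.4 buffer at 37 °C, argon-purged 10–15 min. Scanned −1 to +1.5 V at 100 mV/s before and after chicken blood DNA (10–50 µM final). Peak current decrease and Ep shift recorded; Kb derived from current decrease.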

Nucleic Acid [6] = assay: Binding affinity to chicken blood dsDNA at pH 7.4 by cyclic voltammetry; format: nucleic-acid assay; settings: Gallus gallus; outline: as §2
[7] = system: Bordetella bronchiseptica; assay: Antibacterial activity against Bordetella bronchiseptica ATCC 10580 after 24 hrs by agar well diffusion method; format: functional; settings: ATCC 10580, 24 h
Outline: (§3)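 MIC by agar well diffusion with serial dilutions. Strains grown in LB at 37 °C for 24 h. 0.75 ml broth culture mixed into 75 ml nutrient agar and poured; 8 mm wells cut, filled with test sample in DMSO. Plates incubated 37 °C for 24 h. DMSO served as negative control, roxithromycin and cefixime as positive controls.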

Klebsiella aerogenes [8] = assay: Antibacterial activity against Enterobacter aerogenes ATCC 13048 after 24 hrs by agar well diffusion method; format: functional; settings: ATCC 13048, 24 h; outline: as §3
Salmonella typhi [9] = assay: Antibacterial activity against Salmonella typhi ATCC 6539 after 24 hrs by agar well diffusion method; format: functional, Salmonella enterica subsp. enterica serovar Typhi; settings: Salmonella enterica, ATCC 6539, 24 h
Escherichia coli [10] = assay: Antibacterial activity against Escherichia coli ATCC 15224 after 24 hrs by agar well diffusion method; format: functional; settings: ATCC 15224, 24 h; outline: as §3
Micrococcus luteus [11] = assay: Antibacterial activity against Micrococcus luteus ATCC 10240 after 24 hrs by agar well diffusion method; format: functional; settings: ATCC 10240, 24 h; outline: as §3
Staphylococcus aureus [12] = assay: Antibacterial activity against Staphylococcus aureus ATCC 6538 after 24 hrs by agar well diffusion method; format: functional; settings: ATCC 6538, 24 h; outline: as §3
[13] = system: Bordetella bronchiseptica; assay: Antibacterial activity against Bordetella bronchiseptica ATCC 10580 at 1 mg/ml after 24 hrs by agar well diffusion method; format: functional; settings: for zone of inhibition at 1000 µg/mL: ATCC 10580, 24 h, read-out: DIZ
Outline: (§4)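 Agar well diffusion. Strains grown in LB at 37 °C for 24 h; 0.75 ml broth culture seeded into 75 ml nutrient agar. 8 mm wells received 100 µl of sample at 1 mg/ml in DMSO. Incubated 37 °C for 24 h; inhibition zone diameter measured in mm. DMSO negative control; roxithromycin and cefixime (1 mg/ml) positive controls.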

Klebsiella aerogenes [14] = assay: Antibacterial activity against Enterobacter aerogenes ATCC 13048 at 1 mg/ml after 24 hrs by agar well diffusion method; format: functional; settings: for zone of inhibition at 1000 µg/mL: ATCC 13048, 24 h, read-out: DIZ; outline: as §4
Salmonella typhi [15] = assay: Antibacterial activity against Salmonella typhi ATCC 6539 at 1 mg/ml after 24 hrs by agar well diffusion method; format: functional, Salmonella enterica subsp. enterica serovar Typhi; settings: for zone of inhibition at 1000 µg/mL: Salmonella enterica, ATCC 6539, 24 h, read-out: DIZ; for diameter of the inhibition zone (DIZ): Salmonella enterica subsp. enterica serovar Typhi
Outline: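 Agar well diffusion. S. typhi ATCC 6539 grown in LB at 37 °C for 24 h, 0.75 ml broth culture seeded into 75 ml nutrient agar. 8 mm wells received 100 µl of sample at 1 mg/ml in DMSO. Plates incubated 37 °C for 24 h and inhibition zone diameter measured in mm. DMSO as negative control; roxithromycin and cefixime (1 mg/ml) as positive controls.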

Escherichia coli [16] = assay: Antibacterial activity against Escherichia coli ATCC 15224 at 1 mg/ml after 24 hrs by agar well diffusion method; format: functional; settings: for zone of inhibition at 1000 µg/mL: ATCC 15224, 24 h, read-out: DIZ; outline: as §4
Micrococcus luteus [17] = assay: Antibacterial activity against Micrococcus luteus ATCC 10240 at 1 mg/ml after 24 hrs by agar well diffusion method; format: functional; settings: for zone of inhibition at 1000 µg/mL: ATCC 10240, 24 h, read-out: DIZ; outline: as §4
Staphylococcus aureus [18] = assay: Antibacterial activity against Staphylococcus aureus ATCC 6538 at 1 mg/ml after 24 hrs by agar well diffusion method; format: functional; settings: for zone of inhibition at 1000 µg/mL: ATCC 6538, 24 h, read-out: DIZ; outline: as §4
Nucleic Acid [19] = assay: Antioxidant activity against OH-radical-induced oxidative Escherichia coli pBR322 damage at 10 to 100 ug/ml incubated for 1 hr in dark by agarose gel electrophoresis; format: nucleic-acid assay
Outline: (§5)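 pBR322 plasmid diluted in 50 mM phosphate buffer. 15 µl reactions held diluted plasmid, test compound (1000, 100 or 10 µg/ml), 2 mM FeSO4 and 30% H2O2. Incubated 37 °C for 1 h in dark. Controls: plasmid plus FeSO4/H2O2, and untreated plasmid. Run on 1% agarose in TBE, ethidium bromide stained; supercoiled band intensity compared with control.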

Nucleic Acid [20] = assay: Enhancement of OH-radical-induced oxidative Escherichia coli pBR322 damage at 1000 ug/ml incubated for 1 hr in dark by agarose gel electrophoresis; format: nucleic-acid assay; outline: as §5
Artemia = assay: Cytotoxicity against brine shrimps after 24 hr; format: functional; settings: read-out: LD50 (the source's name)
Outline: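 Brine shrimp lethality. Artemia salina hatched 48 h at room temperature in aerated artificial sea water (sea salt 38 g/l). Ten active nauplii per vial in 5 ml sea water with compound at 10, 100 and 1000 µg/ml final. Survivors counted after 24 h, run in triplicate. LD50 derived by Finney analysis.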

Nucleic Acid [21] = assay: Binding affinity to chicken blood dsDNA assessed as shift in Ep/mv at 1 x 10 '-3 M at pH 4.7 by cyclic voltammetry; format: nucleic-acid assay; settings: Gallus gallus; outline: as §2
Nucleic Acid [22] = assay: Binding affinity to chicken blood dsDNA assessed as shift in Ep/mv at 1 x 10 '-3 M at pH 7.4 by cyclic voltammetry; format: nucleic-acid assay; settings: Gallus gallus; outline: as §2
Nucleic Acid [23] = assay: Binding affinity to chicken blood dsDNA assessed as decrease in current at 1 x 10 '-3 M at pH 4.7 by cyclic voltammetry; format: nucleic-acid assay; design: scale not given: the % may be the effect or the level left; settings: Gallus gallus; outline: as §2
Nucleic Acid [24] = assay: Binding affinity to chicken blood dsDNA assessed as decrease in current at 1 x 10 '-3 M at pH 7.4 by cyclic voltammetry; format: nucleic-acid assay; design: scale not given: the % may be the effect or the level left; settings: Gallus gallus; outline: as §2
Nucleic Acid [25] = assay: Antioxidant activity against OH-radical-induced oxidative Escherichia coli pBR322 damage at 10 to 1000 ug/ml incubated for 1 hr in dark by agarose gel electrophoresis; format: nucleic-acid assay; outline: as §5
Nucleic Acid [26] = assay: Antioxidant activity against OH-radical-induced oxidative Escherichia coli pBR322 damage at 100 to 1000 ug/ml incubated for 1 hr in dark by agarose gel electrophoresis; format: nucleic-acid assay; outline: as §5
Nucleic Acid [27] = assay: Antioxidant activity against OH-radical-induced oxidative Escherichia coli pBR322 damage at 10 ug/ml incubated for 1 hr in dark by agarose gel electrophoresis; format: nucleic-acid assay; outline: as §5

Row | SMILES | Activity (Nucleic Acid [1]) | Activity (Nucleic Acid [2]) | Kb (Nucleic Acid [3]) | Kb (Nucleic Acid [4]) | Kb (Nucleic Acid [5]) | Kb (Nucleic Acid [6]) | zone of inhibition at 1000 µg/mL [13] | zone of inhibition at 1000 µg/mL (Klebsiella aerogenes [14]) | zone of inhibition at 1000 µg/mL (Salmonella typhi [15]) | zone of inhibition at 1000 µg/mL (Escherichia coli [16]) | zone of inhibition at 1000 µg/mL (Micrococcus luteus [17]) | zone of inhibition at 1000 µg/mL (Staphylococcus aureus [18]) | LC50 (Artemia) | Activity (Nucleic Acid [21]) | Activity (Nucleic Acid [22]) | Activity (Nucleic Acid [23]) | Activity (Nucleic Acid [24]) | diameter of the inhibition zone (DIZ) [13] | diameter of the inhibition zone (DIZ) (Klebsiella aerogenes [14]) | diameter of the inhibition zone (DIZ) (Salmonella typhi [15]) | further results
1 | NNC(=O)c1ccc(O)cc1O | Active | Active | 2.02 ×10⁴ /M | 1.24 ×10⁴ /M | 3.13 ×10⁴ /M | 1.31 ×10⁴ /M | 18.2 mm | 15.3 mm | 24.6 mm | 25.1 mm | 18.2 mm | 13.4 mm | 419 µg/mL (≈ 2490 µM) | 20 | 37 | 29.2% | 26.1% | – | – | – | MIC [7]: 800 µg/mL (≈ 4760 µM); MIC (Klebsiella aerogenes [8]): 800 µg/mL (≈ 4760 µM); MIC (Salmonella typhi [9]): 100 µg/mL (≈ 595 µM); MIC (Escherichia coli [10]): 100 µg/mL (≈ 595 µM); MIC (Micrococcus luteus [11]): 800 µg/mL (≈ 4760 µM); MIC (Staphylococcus aureus [12]): 200 µg/mL (≈ 1190 µM); Activity (Nucleic Acid [19]): Active; Activity (Nucleic Acid [20]): Toxic
2 | C=CC1=C(C(=O)O)N2C(=O)[C@@H](NC(=O)/C(=N\OCC(=O)O)c3csc(N)n3)[C@H]2SC1 [CEFIXIME] | – | – | – | – | – | – | 38.5 mm | 16.1 mm | 34.3 mm | 40.5 mm | 38.7 mm | 39.1 mm | – | – | – | – | – | – | – | – | –
3 | NNC(=O)c1ccncc1 [ISONIAZID] | Active | Active | 1.6 ×10⁴ /M | 1.42 ×10⁴ /M | 2.03 ×10⁴ /M | 1.6 ×10⁴ /M | – | – | – | – | – | – | 1070 µg/mL (≈ 7840 µM) | 51 | 8 | 50.8% | 77.1% | inactive | inactive | inactive | diameter of the inhibition zone (DIZ) (Escherichia coli [16]): inactive; diameter of the inhibition zone (DIZ) (Micrococcus luteus [17]): inactive; diameter of the inhibition zone (DIZ) (Staphylococcus aureus [18]): inactive; Activity (Nucleic Acid [25]): Active
4 | NNC(=O)c1cnccn1 [PYRAZINE CARBOXYLIC ACID HYDRAZIDE] | Active | Active | 1.6 ×10⁴ /M | 1.1 ×10⁴ /M | 1.7 ×10⁴ /M | 1.21 ×10⁴ /M | – | – | – | – | – | – | 313 µg/mL (≈ 2260 µM) | 44 | 51 | 75% | 33.3% | inactive | inactive | inactive | diameter of the inhibition zone (DIZ) (Escherichia coli [16]): inactive; diameter of the inhibition zone (DIZ) (Micrococcus luteus [17]): inactive; diameter of the inhibition zone (DIZ) (Staphylococcus aureus [18]): inactive; Activity (Nucleic Acid [26]): Active; Activity (Nucleic Acid [27]): inactive
5 | CC[C@H]1OC(=O)[C@H](C)[C@@H](O[C@H]2C[C@@](C)(OC)[C@@H](O)[C@H](C)O2)[C@H](C)[C@@H](O[C@@H]2O[C@H](C)C[C@H](N(C)C)[C@H]2O)[C@](C)(O)C[C@@H](C)/C(=N\OCOCCOC)[C@H](C)[C@@H](O)[C@]1(C)O [ROXITHROMYCIN] | – | – | – | – | – | – | 18.2 mm | 31.2 mm | 27.9 mm | 18.1 mm | 30.2 mm | 32 mm | – | – | – | – | – | – | – | – | –

Source: ChEMBL document CHEMBL1938314, “Electrochemical and spectroscopic investigations of isoniazide and its analogs with ds.DNA at physiological pH: evaluation of biological activities” (Eur J Med Chem, 2012)
